Reference: ChEMBL document CHEMBL1126866, “TSAO analogues. 3. Synthesis and anti-HIV-1 activity of 2',5'-bis-O-(tert-butyldimethylsilyl)-beta-D-ribofuranosyl 3'-spiro-5''-(4''-amino-1'',2''-oxathiole 2'',2''-dioxide) purine and purine-modified nucleosides” (J Med Chem, 1993)

Key:
[1] = Effective concentration required to inhibit HIV-1 induced cytopathicity in MT-4 cells; type: functional, cell-based; settings: Human immunodeficiency virus 1, MT4
How it was run: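 MT-4 cells (5×10^5 cells/mL) were infected with HIV-1 at 100 CCID50 per mL of cell suspension and incubated with serial compound dilutions for 5 days. Viable cells were counted by trypan blue staining. EC50 = concentration reducing virus-induced loss of viable MT-4 cells by 50%.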

[2] = system: Human immunodeficiency virus 2; experiment: Effective concentration required to inhibit HIV-2 induced cytopathicity in MT-4 cells; type: functional, organism-based; settings: Human immunodeficiency virus 2, MT4
MT4 = experiment: Cytotoxic concentration required to inhibit the viability of MT-4 cells; type: functional; settings: Homo sapiens
How it was run: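 Mock-infected MT-4 cells (5×10^5 cells/mL) were cultured with serial dilutions of test compound for 5 days. Viable cells were counted by trypan blue staining. CC50 = concentration reducing the number of viable mock-infected MT-4 cells by 50%.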

[3] = system: Human immunodeficiency virus 1; experiment: Selectivity index expressed as the ratio of CC50/EC50 of MT-4 cell lines
CCRF-CEM = experiment: Effective concentration required to inhibit HIV- induced giant cell formation in CEM cells; type: functional, cell-based; settings: Homo sapiens
How it was run: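 CEM cells (5×10^5 cells/mL) were infected with HIV-1 at 100 CCID50 per mL of cell suspension and mixed with compound dilutions. Syncytia were scored microscopically after 4 days. EC50 = concentration reducing syncytium number by 50%.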

Compound | EC50 [1] [µM] | EC50 [2] [µM] | CC50 (MT4) [µM] | Selectivity index [3] | EC50 (CCRF-CEM) [µM]
CC(C)(C)[Si](C)(C)OC[C@H]1O[C@@H](n2cnc3c(O)ncnc32)[C@H](O[Si](C)(C)C(C)(C)C)[C@]12OS(=O)(=O)C=C2N | 0.158 | > 7 | 14 | 89 | –
CC(C)(C)[Si](C)(C)OC[C@H]1O[C@@H](n2cnc3c(N)ncnc32)[C@H](O[Si](C)(C)C(C)(C)C)[C@]12OS(=O)(=O)C=C2N | 0.278 | > 14 | 13 | 47 | –
Cn1cnc2c(ncn2[C@@H]2O[C@H](CO[Si](C)(C)C(C)(C)C)[C@@]3(OS(=O)(=O)C=C3N)[C@H]2O[Si](C)(C)C(C)(C)C)c1=O | 0.514 | > 150 | > 150 | >292 | 0.101
COc1ccc(C(Nc2ncnc3c2ncn3[C@@H]2O[C@H](CO[Si](C)(C)C(C)(C)C)[C@]3(OS(=O)(=O)C=C3N)[C@H]2O[Si](C)(C)C(C)(C)C)(c2ccccc2)c2ccccc2)cc1 | > 100 | > 100 | 191 | <1.9 | –
CC(C)(C)[Si](C)(C)OC[C@H]1O[C@@H](n2cnc3c(N)ncnc32)[C@H](O[Si](C)(C)C(C)(C)C)[C@@]12OS(=O)(=O)C=C2N | > 2.7 | > 2.7 | 7.3 | <2.7 | –
COc1ccc(C(Nc2ncnc3c2ncn3[C@@H]2O[C@H](CO[Si](C)(C)C(C)(C)C)[C@@]3(OS(=O)(=O)C=C3N)[C@H]2O[Si](C)(C)C(C)(C)C)(c2ccccc2)c2ccccc2)cc1 | > 100 | > 100 | 192 | <1.9 | –
CCn1cnc2ncn([C@@H]3O[C@H](CO[Si](C)(C)C(C)(C)C)[C@@]4(OS(=O)(=O)C=C4N)[C@H]3O[Si](C)(C)C(C)(C)C)c2c1=O | 0.604 | > 150 | > 150 | >248 | 0.172
CC(C)(C)[Si](C)(C)OC[C@H]1O[C@@H](n2c(=O)[nH]c(=O)c3[nH]cnc32)[C@H](O[Si](C)(C)C(C)(C)C)[C@]12OS(=O)(=O)C=C2N | 2.7 | > 7 | 14 | 5.2 | 2.3
CC(C)(C)[Si](C)(C)OC[C@H]1O[C@@H](n2cnc3[nH]c(=O)[nH]c(=O)c32)[C@H](O[Si](C)(C)C(C)(C)C)[C@]12OS(=O)(=O)C=C2N | 0.358 | > 7 | 13 | 36 | 0.126
CC(C)(C)[Si](C)(C)OC[C@H]1O[C@@H](n2cnc3ncn([C@@H]4O[C@H](CO[Si](C)(C)C(C)(C)C)[C@@]5(OS(=O)(=O)C=C5N)[C@H]4O[Si](C)(C)C(C)(C)C)c3c2=O)[C@H](O[Si](C)(C)C(C)(C)C)[C@]12OS(=O)(=O)C=C2N | > 150 | > 150 | > 150 | <1 | –
CC(C)(C)[Si](C)(C)OC[C@H]1O[C@@H](n2cnc3ccccc32)[C@H](O[Si](C)(C)C(C)(C)C)[C@]12OS(=O)(=O)C=C2N | 3.1 | > 7 | 15 | 4.8 | –
CC(C)(C)[Si](C)(C)OC[C@H]1O[C@@H](n2cnc3ncnc(O)c32)[C@H](O[Si](C)(C)C(C)(C)C)[C@]12OS(=O)(=O)C=C2N | 0.173 | > 7 | 15 | 86 | –
Cn1cnc2ncn([C@@H]3O[C@H](CO[Si](C)(C)C(C)(C)C)[C@@]4(OS(=O)(=O)C=C4N)[C@H]3O[Si](C)(C)C(C)(C)C)c2c1=O | 0.201 | > 100 | 156 | 776 | 0.067
CC(C)(C)[Si](C)(C)OC[C@H]1O[C@@H](n2cnc3cncnc32)[C@H](O[Si](C)(C)C(C)(C)C)[C@]12OS(=O)(=O)C=C2N | 0.177 | > 7 | 13 | 73 | 0.074
CN(C)c1ncnc2c1ncn2[C@@H]1O[C@H](CO[Si](C)(C)C(C)(C)C)[C@@]2(OS(=O)(=O)C=C2N)[C@H]1O[Si](C)(C)C(C)(C)C | 0.389 | > 30 | 15 | 39 | 0.646
CNc1ncnc2c1ncn2[C@@H]1O[C@H](CO[Si](C)(C)C(C)(C)C)[C@@]2(OS(=O)(=O)C=C2N)[C@H]1O[Si](C)(C)C(C)(C)C | 0.146 | > 7 | 14 | 96 | 0.161
COc1ncnc2c1ncn2[C@@H]1O[C@H](CO[Si](C)(C)C(C)(C)C)[C@@]2(OS(=O)(=O)C=C2N)[C@H]1O[Si](C)(C)C(C)(C)C | 0.141 | > 30 | 21 | 149 | 0.469
